Results collected from several papers.
Compare with care: the assays were run in different laboratories.
ABL1 Q252H non-phosphorylated: Tyrosine-protein kinase ABL1, non-phosphorylated (ABL1, Homo sapiens, UniProt P00519, Q252H)
ABL1 H396P non-phosphorylated: Tyrosine-protein kinase ABL1, non-phosphorylated (ABL1, Homo sapiens, UniProt P00519, H396P)
ABL1 T315I non-phosphorylated: Tyrosine-protein kinase ABL1, non-phosphorylated (ABL1, Homo sapiens, UniProt P00519, T315I)
ABL1 T315I: Tyrosine-protein kinase ABL1 (ABL1, Homo sapiens, UniProt P00519, T315I)
ABL1 H396P phosphorylated: Tyrosine-protein kinase ABL1, phosphorylated (ABL1, Homo sapiens, UniProt P00519, H396P)
ABL1 M351T phosphorylated: Tyrosine-protein kinase ABL1, phosphorylated (ABL1, Homo sapiens, UniProt P00519, M351T)
ABL1 F317I non-phosphorylated: Tyrosine-protein kinase ABL1, non-phosphorylated (ABL1, Homo sapiens, UniProt P00519, F317I)

O=C(NCc1ncc(C(F)(F)F)cc1Cl)c1ccc2c(c1)C1(CCS(=O)(=O)CC1)[C@@H](C1CC1)N2S(=O)(=O)c1ccc(F)cc1 — remaining binding (ABL1 Q252H non-phosphorylated; cell-free assay, competition with immobilised ligand; 1 µM): 100%
C=CC(=O)N1CCC(C(=O)NCC(=O)N2CCN(c3nc(-c4cnc(N)nc4C(F)F)nc(N4CCOCC4)n3)CC2)CC1 — remaining binding (Tyrosine-protein kinase ABL1, non-phosphorylated (ABL1, Homo sapiens, UniProt P00519, F317L); binding, competition with immobilised ligand; 1 µM): 90%
O=C(c1ccc(Nc2ncc(Cl)c(-c3cc4ccccc4s3)n2)cc1)N1CCC(N2CCCC2)CC1 — remaining binding (Tyrosine-protein kinase ABL1, phosphorylated (ABL1, Homo sapiens, UniProt P00519, F317L); binding, competition with immobilised ligand; 1 µM): 54%
C[C@@H]1CN(c2cc(-c3nn(C)c4ccc(OC5(C)CC5)cc34)ncn2)C[C@H](C)O1 — remaining binding (ABL1 H396P non-phosphorylated; cell-free assay, competition with immobilised ligand; 1 µM): 75%
O=C(NCC1CCOCC1)c1n[nH]cc1NC(=O)c1c(F)cccc1F — remaining binding (ABL1 T315I non-phosphorylated; binding, competition with immobilised ligand; 1 µM): 90%
CN(C)c1nccc(-c2cnn3ncccc23)n1 — remaining binding (ABL1 T315I; binding; 1 µM): 80%
COc1cnc(Nc2cccc(S(N)(=O)=O)c2)nc1N1CCN(c2ccccc2)C(=O)C1 — remaining binding (Tyrosine-protein kinase ABL1, phosphorylated (ABL1, Homo sapiens, UniProt P00519, Y253F); binding, competition with immobilised ligand; 1 µM): 82%
CCN1CCN(Cc2ccc(C(=O)Nc3ccc(C)c(Oc4ccc5c(c4)CC(=O)N5)c3)cc2C(F)(F)F)CC1 — remaining binding (ABL1 H396P phosphorylated; binding, competition with immobilised ligand; 1 µM): 62%
O=C(c1ccc(Nc2nccc(-c3cc4ccccc4s3)n2)cc1)N1CCC(N2CCCC2)CC1 — remaining binding (ABL1 Q252H non-phosphorylated; binding, competition with immobilised ligand; 1 µM): 9.8%
Cc1nccc(COC(=O)N2C[C@@H]3[C@@H](CNC(=O)c4ccc5[nH]nnc5c4)[C@@H]3C2)n1 — remaining binding (ABL1 M351T phosphorylated; cell-free assay, competition with immobilised ligand; 1 µM): 95%
N[C@H]1CCN(c2nccc(-c3cnn4ncccc34)n2)C1 — remaining binding (Tyrosine-protein kinase ABL1 (ABL1, Homo sapiens, UniProt P00519, H396P); binding; 1 µM): 58%
O=C(NCCCN1CCOCC1)c1ccc(Nc2ncc(Cl)c(-c3ccc(Cl)s3)n2)cc1 — remaining binding (ABL1 F317I non-phosphorylated; binding, competition with immobilised ligand; 1 µM): 100%
CC1CCCN1c1nccc(-c2cnn3ncccc23)n1 (stereo not shown) — remaining binding (Tyrosine-protein kinase ABL1 (ABL1, Homo sapiens, UniProt P00519, Y253F); binding; 1 µM): 96%
CNCc1ccccc1-c1csc([C@@H](C)Nc2nc(C)nc3cc(OC)c(OC)cc23)c1 — remaining binding (ABL1 F317I non-phosphorylated; binding, competition with immobilised ligand; 1 µM): 100%
COc1ncc2cc3ccccc3nc2c1C#N — remaining binding (ABL1 H396P phosphorylated; cell-free assay, competition with immobilised ligand; 5 µM): 97%
CN(c1nccc(-c2cnn3ncccc23)n1)C1CC1 — remaining binding (ABL1 T315I; binding; 1 µM): 100%
N#Cc1ccc(Nc2ccc3[nH]c(=O)[nH]c3c2)c(Cl)c1 — remaining binding (ABL1 H396P phosphorylated; cell-free assay, competition with immobilised ligand; 1 µM): 95%
COc1cnc(Nc2cccc(S(N)(=O)=O)c2)nc1N1CCN(c2ccccc2)CC1 — remaining binding (Tyrosine-protein kinase ABL1, phosphorylated (ABL1, Homo sapiens, UniProt P00519, T315I); binding, competition with immobilised ligand; 1 µM): 88%
CNC(=O)Nc1ccc2c(c1)CC[C@@]21OC(=O)N(CC(=O)N(Cc2ccc(F)cc2)[C@@H](C)C(F)(F)F)C1=O — remaining binding (ABL1 T315I non-phosphorylated; cell-free assay, competition with immobilised ligand; 1 µM): 78%
O=C(Nc1c[nH]nc1C(=O)NC1CCNCC1)c1cc(F)cc(F)c1 — remaining binding (ABL1 M351T phosphorylated; binding, competition with immobilised ligand; 1 µM): 100%
O=C(O)[C@@H]1[C@@H](Cn2nnc3ccccc3c2=O)CC[C@H]1C(=O)c1ccc(OCCC2CCOCC2)cc1 — remaining binding (ABL1 H396P non-phosphorylated; cell-free assay, competition with immobilised ligand; 1 µM): 97%
O=C(c1ccc(Nc2ncc(Cl)c(-c3ccc(Cl)s3)n2)cc1)N1CCC(N2CCCC2)CC1 — remaining binding (Tyrosine-protein kinase ABL1, phosphorylated (ABL1, Homo sapiens, UniProt P00519, F317I); binding, competition with immobilised ligand; 1 µM): 87%
